Columns and labels:
[1] = target: T1, Potassium voltage-gated channel subfamily A member 3 (Homo sapiens, UniProt P22001); assay: Inhibition of Kv1.3 ion channel. Measured in the Rb_Kv assay: [86Rb+] efflux from CHO cells stably transfected with Kv1.3 channel.; format: functional, cell-based
[2] = target: T1, Potassium voltage-gated channel subfamily A member 3; assay: Inhibition of DiTc binding to Kv1.3 channel in human brain membranes; format: cell membranes, Membrane
[3] = Inhibition of DiTc binding to Kv1.x channel in human brain membranes; format: cell membranes, Membrane
Outline: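 Displacement of diTC (C20-C29 ditritio-correolide) binding to human brain membranes carrying Kv1.x channels, primarily heteromultimeric Kv1.1/Kv1.2.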

[4] = target: T1, Potassium voltage-gated channel subfamily A member 3; assay: Inhibition of [86Rb+] efflux from CHO cells stably transfected with Kv1.3 channel; format: functional, cell-based

T1 sequence (P22001 whole entry): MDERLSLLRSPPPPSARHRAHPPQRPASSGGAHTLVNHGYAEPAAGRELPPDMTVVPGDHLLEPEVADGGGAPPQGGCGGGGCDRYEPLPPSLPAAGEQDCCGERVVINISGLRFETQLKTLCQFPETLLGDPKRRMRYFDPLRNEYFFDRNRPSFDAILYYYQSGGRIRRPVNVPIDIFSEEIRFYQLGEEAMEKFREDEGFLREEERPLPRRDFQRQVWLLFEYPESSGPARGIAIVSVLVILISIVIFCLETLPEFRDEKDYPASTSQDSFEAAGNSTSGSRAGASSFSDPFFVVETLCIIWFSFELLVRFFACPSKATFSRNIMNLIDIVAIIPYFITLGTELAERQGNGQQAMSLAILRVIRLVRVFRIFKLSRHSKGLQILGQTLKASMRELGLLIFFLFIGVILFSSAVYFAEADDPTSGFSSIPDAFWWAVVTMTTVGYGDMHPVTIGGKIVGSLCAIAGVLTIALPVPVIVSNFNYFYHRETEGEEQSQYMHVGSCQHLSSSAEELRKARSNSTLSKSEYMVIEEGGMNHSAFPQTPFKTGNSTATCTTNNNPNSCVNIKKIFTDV

| SMILES | IC50 [1] [nM] | other results |
| --- | --- | --- |
| C=CCNC(=O)O[C@H]1CC[C@@](CNC(=O)c2cccc3c2OCC3)(c2ccccc2)CC1 | 3730 | – |
| C=CCNC(=O)N[C@H]1CC[C@@](CNC(=O)c2ccccc2OC)(c2ccccc2)CC1 | – | IC50 [2]: 29 nM; IC50 [3]: 120 nM; IC50 [4]: 150 nM |
| COc1ccccc1C(=O)NC[C@]1(c2ccccc2)CC[C@@H](NC(=O)c2ccccc2)CC1 | 1560 | – |
| C=CCN(C)C(=O)O[C@H]1CC[C@@](CNC(=O)c2ccccc2OC)(c2ccccc2)CC1 | 320 | – |
| COc1ccccc1C(=O)NC[C@]1(c2ccccc2)CC[C@@H](OC(=O)NCCO)CC1 | 310 | – |
| COCCCNC(=O)O[C@H]1CC[C@](CNC(=O)c2ccccc2OC)(c2ccccc2)CC1 | 130 | – |
| O=C1CCC(CNC(=O)c2ccccc2)(c2ccccc2)CC1 | > 30000 | – |
| C=CCNC(=O)O[C@H]1CC[C@](CNC(=O)c2ccccc2OC)(c2ccccc2)CC1 | – | IC50 [2]: 140 nM; IC50 [3]: 170 nM; IC50 [4]: 130 nM |
| COc1ccccc1C(=O)NC[C@]1(c2ccccc2)CC[C@H](NC(=O)CCc2ccccc2)CC1 | 120 | – |
| COc1ccccc1C(=O)NC[C@]1(c2ccccc2)CC[C@@H](NC(=O)c2cccc(Br)c2)CC1 | > 30000 | – |
| COc1ccccc1C(=O)NC[C@]1(c2ccccc2)CC[C@H](NC(=O)c2ccccc2)CC1 | 75 | – |
| COc1cccc(C(=O)NCC2(c3ccccc3)CCC(=O)CC2)c1 | > 30000 | – |
| COc1ccccc1C(=O)NCC1CCCCC1 | > 30000 | – |
| CCCCNC(=O)O[C@H]1CC[C@@](CNC(=O)c2ccccc2OC)(c2ccccc2)CC1 | 90 | – |
| COCCNC(=O)O[C@H]1CC[C@@](CNC(=O)c2ccccc2OC)(c2ccccc2)CC1 | 140 | – |
| COCCCNC(=O)O[C@H]1CC[C@@](CNC(=O)c2ccccc2OC)(c2ccccc2)CC1 | 145 | – |
| C=CCNC(=O)N[C@H]1CC[C@](CNC(=O)c2ccccc2OC)(c2ccccc2)CC1 | – | IC50 [2]: 80 nM; IC50 [3]: 125 nM; IC50 [4]: 140 nM |
| COc1ccccc1C(=O)NC[C@]1(c2ccccc2)CC[C@@H](NC(=O)CCc2ccccc2)CC1 | 570 | – |
| COc1ccccc1C(=O)NC[C@]1(c2ccccc2)CC[C@@H](NC(=O)C=C(C)C)CC1 | 470 | – |
| COc1ccccc1C(=O)NC[C@]1(c2ccccc2)CC[C@@H](OC(=O)NCc2ccccc2)CC1 | 1700 | – |
| COc1ccccc1C(=O)NC[C@]1(c2ccccc2)CC[C@H](OC(=O)NC(C)C)CC1 | 130 | – |
| CCC(=O)N[C@H]1CC[C@@](CNC(=O)c2ccccc2OC)(c2ccccc2)CC1 | 210 | – |
| COc1ccccc1C(=O)NC[C@]1(c2ccccc2)CC[C@@H](NC(C)=O)CC1 | 470 | – |

| SMILES | IC50 [1] [nM] | other results |
| --- | --- | --- |
| CCCNC(=O)O[C@H]1CC[C@@](CNC(=O)c2ccccc2OC)(c2ccccc2)CC1 | – | IC50 [2]: 5 nM; IC50 [3]: 30 nM; IC50 [4]: 50 nM |
| CNC(=O)O[C@H]1CC[C@@](CNC(=O)c2ccccc2OC)(c2ccccc2)CC1 | – | IC50 [2]: 5 nM; IC50 [3]: 33 nM; IC50 [4]: 58 nM |
| C=CCN(C)C(=O)O[C@H]1CC[C@](CNC(=O)c2ccccc2OC)(c2ccccc2)CC1 | 145 | – |
| COc1ccccc1C(=O)NC[C@]1(c2ccccc2)CC[C@@H](OC(=O)NC(C)C)CC1 | 75 | – |
| COc1ccccc1C(=O)NC[C@]1(c2ccccc2)CC[C@@H](NC(=O)SC)CC1 | 150 | – |
| COc1ccccc1C(=O)NC[C@]1(c2ccccc2)CC[C@H](OC(=O)NCCO)CC1 | 95 | – |
| CCOc1ccccc1C(=O)NCC1(c2ccccc2)CCC(=O)CC1 | 580 | – |
| C=CCN(C)C(=O)N[C@H]1CC[C@](CNC(=O)c2ccccc2OC)(c2ccccc2)CC1 | 195 | – |
| CNC(=O)O[C@H]1CC[C@](CNC(=O)c2ccccc2OC)(c2ccccc2)CC1 | – | IC50 [2]: 99 nM; IC50 [3]: 104 nM; IC50 [4]: 150 nM |
| C=C(C)CNC(=O)O[C@H]1CC[C@](CNC(=O)c2ccccc2OC)(c2ccccc2)CC1 | 120 | – |
| COc1ccccc1C(=O)NC[C@]1(c2ccccc2)CC[C@H](OC(=O)Nc2ccccc2)CC1 | 120 | – |
| COc1ccccc1C(=O)NC[C@]1(c2ccccc2)CC[C@@H](NC(=O)c2ccc(Br)cc2)CC1 | > 30000 | – |
| COc1ccccc1C(=O)N(C)CC1(c2ccccc2)CCC(=O)CC1 | > 30000 | – |
| COCCNC(=O)O[C@H]1CC[C@](CNC(=O)c2ccccc2OC)(c2ccccc2)CC1 | 140 | – |
| CCCC(=O)N[C@H]1CC[C@@](CNC(=O)c2ccccc2OC)(c2ccccc2)CC1 | 200 | – |
| C=CCNC(=O)O[C@H]1CC[C@@](CNC(=O)c2cc(Cl)ccc2OC)(c2ccccc2)CC1 | 230 | – |
| COc1ccccc1C(=O)NC[C@]1(c2ccccc2)CC[C@H](NC(=O)Cc2ccccc2)CC1 | 130 | – |
| CNc1ccccc1C(=O)NCC1(c2ccccc2)CCC(=O)CC1 | 600 | – |
| COc1ccccc1C(=O)NC[C@]1(c2ccccc2)CC[C@@H](NC(=O)Cc2ccccc2)CC1 | 1050 | – |
| COc1ccccc1C(=O)NC[C@]1(c2ccccc2)CC[C@H](OC(=O)NCCCc2ccccc2)CC1 | 535 | – |
| C/C=C/C(=O)N[C@H]1CC[C@](CNC(=O)c2ccccc2OC)(c2ccccc2)CC1 | 100 | – |
| CCCCNC(=O)O[C@H]1CC[C@](CNC(=O)c2ccccc2OC)(c2ccccc2)CC1 | 140 | – |
| C=CCOC(=O)N[C@H]1CC[C@](CNC(=O)c2ccccc2OC)(c2ccccc2)CC1 | – | IC50 [2]: 72 nM; IC50 [3]: 68 nM; IC50 [4]: 90 nM |

| SMILES | IC50 [1] [nM] | other results |
| --- | --- | --- |
| COc1ccccc1C(=O)NC[C@]1(c2ccccc2)CC[C@H](OC(=O)NCCc2ccccc2)CC1 | 420 | – |
| COc1ccccc1C(=O)NCC1(c2ccccc2)CCC(=O)CC1 | 200 | – |
| C=CCN(CC=C)C(=O)O[C@H]1CC[C@](CNC(=O)c2ccccc2OC)(c2ccccc2)CC1 | 205 | – |
| COc1ccc(C(=O)NCC2(c3ccccc3)CCC(=O)CC2)cc1 | 10000 | – |
| C=CCNC(=O)O[C@H]1CC[C@@](CNC(=O)c2ccccc2OC)(c2ccccc2)CC1 | – | IC50 [2]: 18 nM; IC50 [3]: 112 nM; IC50 [4]: 70 nM |
| C=CCOC(=O)N[C@H]1CC[C@@](CNC(=O)c2ccccc2OC)(c2ccccc2)CC1 | 242 | – |
| COc1ccccc1C(=O)NC[C@]1(c2ccccc2)CC[C@@H](OC(=O)Nc2ccccc2)CC1 | > 30000 | – |
| COc1ccccc1C(=O)NC[C@]1(c2ccccc2)CC[C@H](OC(=O)NCc2ccccc2)CC1 | 245 | – |
| COc1ccccc1C(=O)N(C)CC1(c2ccccc2)CCNCC1 | > 30000 | – |
| COc1ccccc1S(=O)(=O)NCC1(c2ccccc2)CCC(=O)CC1 | > 30000 | – |
| COc1ccccc1C(=O)NC[C@]1(c2ccccc2)CC[C@@H](NC(=O)c2ccccc2Br)CC1 | 2790 | – |
| C=CCNC(=O)O[C@H]1CC[C@@](CNC(=O)c2cc(F)ccc2O)(c2ccccc2)CC1 | 140 | – |
| C=CCNC(=O)O[C@H]1CC[C@@](CNC(=O)c2cccc(Cl)c2OC)(c2ccccc2)CC1 | 8380 | – |
| CCCNC(=O)O[C@H]1CC[C@](CNC(=O)c2ccccc2OC)(c2ccccc2)CC1 | – | IC50 [2]: 79 nM; IC50 [3]: 76 nM; IC50 [4]: 100 nM |
| C=CCNC(=O)O[C@H]1CC[C@@](CNC(=O)c2cccnc2OC)(c2ccccc2)CC1 | 325 | – |
| C=CCN(CC=C)C(=O)O[C@H]1CC[C@@](CNC(=O)c2ccccc2OC)(c2ccccc2)CC1 | 840 | – |
| C=C(C)CNC(=O)O[C@H]1CC[C@@](CNC(=O)c2ccccc2OC)(c2ccccc2)CC1 | 90 | – |
| C/C=C/C(=O)N[C@H]1CC[C@@](CNC(=O)c2ccccc2OC)(c2ccccc2)CC1 | 440 | – |
| COC(=O)N[C@H]1CC[C@@](CNC(=O)c2ccccc2OC)(c2ccccc2)CC1 | 135 | – |
| O=C1CCC(CNC(=O)c2cccc(Cl)c2)(c2ccccc2)CC1 | 30000 | – |
| C=CCOC(=O)O[C@H]1CC[C@](CNC(=O)c2ccccc2OC)(c2ccccc2)CC1 | 230 | – |
| C=CCNC(=O)O[C@H]1CC[C@@](CNC(=O)c2cccc(Cl)c2O)(c2ccccc2)CC1 | 7200 | – |

— ChEMBL document CHEMBL1136659, “Benzamide derivatives as blockers of Kv1.3 ion channel” (Bioorg Med Chem Lett, 2003)
